Source: ChEMBL document CHEMBL1156597, “Structure-activity relationship of kahalalide F synthetic analogues” (J Med Chem, 2008)
pIC50: −log10 of the molar value.

Legend:
A549 = experiment: Cytotoxicity against human A549 cells after 48 hrs by SRB assay; assay type: functional, cell-based; conditions: Homo sapiens, A549, 48 h
Method in brief: (§1)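 Cells grown in RPMI 1640 with 10% FBS and penicillin/streptomycin at 37 °C and 5% CO₂, trypsinized, then seeded at 5 × 10³/well. After 18 h drug-free attachment, samples in DMSO/EtOH/PBS (0.5:0.5:99) were added for 48 h continuous exposure. Cells were fixed with cold TCA (1 h, 4 °C) and stained with SRB (10 min). Tris-solubilized stain read at 490 nm. Triplicate wells, mean ± SD; GI₅₀ derived.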

SK-MEL-28 [1] = experiment: Cytotoxicity against human SK-MEL-28 cells after 48 hrs by SRB assay; assay type: functional, cell-based; conditions: Homo sapiens, SK-MEL-28, 48 h; method in brief: as §1
DU-145 [2] = experiment: Cytotoxicity against human DU145 cells
HT-29 = experiment: Cytotoxicity against human HT29 cells after 48 hrs by SRB assay; assay type: functional, cell-based; conditions: Homo sapiens, HT-29, 48 h; method in brief: as §1
DU-145 [3] = experiment: Cytotoxicity against human DU145 cells after 48 hrs by SRB assay; assay type: functional, cell-based; conditions: Homo sapiens, DU-145, 48 h; method in brief: as §1
SK-MEL-28 [4] = experiment: Cytotoxicity against human SK-MEL-28 cells
SK-BR-3 = experiment: Cytotoxicity against human SKBR3 cells after 48 hrs by SRB assay; assay type: functional; conditions: SK-BR-3, 48 h; method in brief: as §1
[5] = Cytotoxicity against human IGROV-ET cells after 48 hrs by SRB assay; assay type: functional; method in brief: as §1
PANC-1 = experiment: Cytotoxicity against human PANC1 cells after 48 hrs by SRB assay; assay type: functional; conditions: PANC-1, 48 h; method in brief: as §1
LNCaP = experiment: Cytotoxicity against human LNcaP cells after 48 hrs by SRB assay; assay type: functional; method in brief: as §1
LoVo [6] = experiment: Cytotoxicity against human LoVo cells after 48 hrs by SRB assay; assay type: functional
K562 = experiment: Cytotoxicity against human K562 cells after 48 hrs by SRB assay; assay type: functional; conditions: K562, 48 h; method in brief: as §1
[7] = Cytotoxicity against human IGROV cells after 48 hrs by SRB assay; assay type: functional; method in brief: as §1
HeLa = experiment: Cytotoxicity against human HeLa cells after 48 hrs by SRB assay; assay type: functional; method in brief: as §1
LoVo [8] = experiment: Cytotoxicity against human doxorubicin resistant LoVo cells after 48 hrs by SRB assay; assay type: functional; method in brief: as §1
[9] = Cytotoxicity against human HeLa-APL cells after 48 hrs by SRB assay; assay type: functional; method in brief: as §1
[10] = read-out: LC50 (the source's name)

C/C=C1\NC(=O)[C@H](Cc2ccccc2)NC(=O)[C@@H](C(C)C)NC(=O)[C@@H]([C@H](C)CC)NC(=O)[C@H](NC(=O)[C@H](NC(=O)CCCC(C)C)[C@H](C)CC)[C@H](C)OC(=O)[C@H](C(C)C)NC1=O
pIC50 (A549): 4.94
pIC50 (SK-MEL-28 [1]): 4.94
pIC50 (DU-145 [2]): 4.94
pIC50 (HT-29): 4.94

CC[C@@H](C)[C@@H](NC(=O)[C@H](CCCN)NC(=O)[C@H]1CCCN1C(=O)[C@H](NC(=O)[C@@H](NC(=O)[C@@H](NC(=O)[C@H](NC(=O)CCCC(C)C)C(C)C)[C@@H](C)O)C(C)C)C(C)C)C(=O)N[C@H]1C(=O)N[C@H]([C@H](C)CC)C(=O)N[C@H](C(C)C)C(=O)N[C@@H](Cc2ccccc2)C(=O)N[C@H]([C@@H](C)O)C(=O)N[C@@H](C(C)C)C(=O)O[C@H]1C
pIC50 (A549): 4.94
pIC50 (SK-MEL-28 [1]): 4.93
pIC50 (DU-145 [2]): 4.74
pIC50 (HT-29): 5.07

C/C=C1\NC(=O)[C@H](Cc2ccccc2)NC(=O)[C@@H](C(C)C)NC(=O)[C@@H]([C@H](C)CC)NC(=O)[C@H](NC(=O)[C@H](NC(=O)[C@H]2CCCN2C(=O)[C@H](NC(=O)[C@@H](NC(=O)[C@@H](NC(=O)[C@H](NC(=O)CCCC(C)C)C(C)C)[C@@H](C)O)C(C)C)C(C)C)[C@H](C)CC)[C@H](C)OC(=O)[C@H](C(C)C)NC1=O
pIC50 (DU-145 [3]): 5.44
pIC50 (HT-29): 5.44
pIC50 (SK-MEL-28 [4]): 5.44

C/C=C1\NC(=O)[C@H](Cc2ccccc2)NC(=O)[C@@H](C(C)C)NC(=O)[C@@H]([C@H](C)CC)NC(=O)[C@H](NC(=O)[C@H](NC(=O)[C@H](CCCN)NC(=O)[C@H]2CCCN2C(=O)[C@@H](NC(=O)[C@H](NC(=O)[C@@H](NC(=O)[C@H](NC(=O)CCCC(C)C)C(C)C)[C@@H](C)O)C(C)C)C(C)C)[C@H](C)CC)[C@H](C)OC(=O)[C@H](C(C)C)NC1=O
pIC50 (A549): 5.47
pIC50 (DU-145 [3]): 5.47
pIC50 (HT-29): 5.47
pIC50 (SK-MEL-28 [4]): 5.47

C/C=C1\NC(=O)[C@H](Cc2ccccc2)NC(=O)[C@@H](C(C)C)NC(=O)[C@@H]([C@H](C)CC)NC(=O)[C@H](NC(=O)[C@H](NC(=O)[C@@H](NC(=O)[C@H](NC(=O)CCCC(C)C)C(C)C)[C@@H](C)O)[C@H](C)CC)[C@H](C)OC(=O)[C@H](C(C)C)NC1=O
pIC50 (A549): 5.03
pIC50 (DU-145 [3]): 5.03
pIC50 (HT-29): 5.03
pIC50 (SK-MEL-28 [4]): 5.03

C/C=C1\NC(=O)[C@H](Cc2ccccc2)NC(=O)[C@@H](C(C)C)NC(=O)[C@@H]([C@H](C)CC)NC(=O)[C@H](NC(=O)[C@H](NC(=O)[C@H](CCCN)NC(=O)[C@H]2CCCN2C(=O)[C@H](NC(=O)[C@@H](NC(=O)[C@@H](NC(=O)[C@H](NC(=O)CCCN(C)C)C(C)C)[C@@H](C)O)C(C)C)C(C)C)[C@H](C)CC)[C@H](C)OC(=O)[C@H](C(C)C)NC1=O
pIC50 (A549): 5.17
pIC50 (DU-145 [3]): 5.17
pIC50 (HT-29): 5.17
pIC50 (SK-MEL-28 [4]): 5.17

C/C=C1\NC(=O)[C@H](Cc2ccccc2)NC(=O)[C@@H](C(C)C)NC(=O)[C@@H]([C@H](C)CC)NC(=O)[C@H](NC(=O)[C@H](NC(=O)[C@H](CCCN)NC(=O)[C@H]2CCCN2C(=O)[C@H](NC(=O)[C@@H](NC(=O)[C@@H](NC(=O)[C@H](NC(=O)CCCCCC)C(C)C)[C@@H](C)O)C(C)C)C(C)C)[C@H](C)CC)[C@H](C)OC(=O)[C@H](C(C)C)NC1=O
GI50 (SK-BR-3): 0.0363 µM
GI50 (SK-BR-3; read-out: GI50): 0.227 µM
CC50 (SK-BR-3; [10]): 0.363 µM
GI50 [5]: 0.304 µM
GI50 ([5]; read-out: GI50): 0.289 µM
CC50 [5, 10]: 0.394 µM
GI50 (PANC-1): 2.36 µM
TGI (PANC-1): 3.78 µM
CC50 (PANC-1; [10]): 2.72 µM
GI50 (LNCaP): 1.09 µM
TGI (LNCaP): 0.863 µM
CC50 (LNCaP; [10]): 0.861 µM
LC50 (A549): 1.15 µM
TGI (A549): 1.16 µM
GI50 (A549; read-out: GI50): 1.18 µM
GI50 (LoVo [6]): 0.32 µM
TGI (LoVo [6]): 0.324 µM
CC50 (LoVo [6]; [10]): 0.326 µM
GI50 (SK-MEL-28 [1]): 0.915 µM
GI50 (SK-MEL-28 [1]; read-out: GI50): 0.808 µM
CC50 (SK-MEL-28 [1]; [10]): 0.991 µM
GI50 (K562): 2.74 µM
TGI (K562): 2.97 µM
CC50 (K562; [10]): 1.99 µM
GI50 (DU-145 [3]): 0.88 µM
GI50 (DU-145 [3]; read-out: GI50): 0.848 µM
CC50 (DU-145 [3]; [10]): 0.895 µM
GI50 [7]: 0.404 µM
GI50 ([7]; read-out: GI50): 0.354 µM
CC50 [7, 10]: 0.421 µM
GI50 (HT-29): 0.499 µM
TGI (HT-29): 0.583 µM
CC50 (HT-29; [10]): 1.07 µM
GI50 (HeLa): 0.965 µM
TGI (HeLa): 0.882 µM
CC50 (HeLa; [10]): 0.806 µM
GI50 (LoVo [8]): 0.264 µM
TGI (LoVo [8]): 0.244 µM
CC50 (LoVo [8]; [10]): 0.175 µM
GI50 [9]: 0.781 µM
LC50 (concentration giving 50% net cell kill) [9]: 0.864 µM
TGI [9]: 0.822 µM

C/C=C1\NC(=O)[C@H](Cc2ccccc2)NC(=O)[C@@H](C(C)C)NC(=O)[C@@H]([C@H](C)CC)NC(=O)[C@H](NC(=O)[C@H](NC(=O)[C@@H](NC(=O)[C@@H](NC(=O)[C@H](NC(=O)CCCC(C)C)C(C)C)[C@@H](C)O)C(C)C)[C@H](C)CC)[C@H](C)OC(=O)[C@H](C(C)C)NC1=O
pIC50 (A549): 5.37
pIC50 (DU-145 [3]): 5.37
pIC50 (HT-29): 5.37
pIC50 (SK-MEL-28 [4]): 5.37
